Data on 7 molecules can be found in publication PMC4765894 (Journal of Medicinal Chemistry, 2015).

SMILES strings stand for the structures. “Also recorded” adds a separate entry of the source.

The subject of assay [1] is HIF-1. As to the kind of experiment: Dual luciferase-reporter assay. The assay is classed as cell-based, human. The conditions noted are these: HEK-293T, 24 h; for IC50: Homo sapiens. The procedure, abridged:
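HEK-293T seeded at 5 × 10^3 cells/well, attached 24 h, then transiently co-transfected with a firefly reporter carrying five HRE copies from the human VEGF promoter and a Renilla plasmid (pRL-SV40). Cells were then exposed to serially diluted test compound under 1% O2 for 24 h. Dual-Glo firefly read, then Stop & Glo Renilla read (10 min each). Firefly normalized to Renilla; three independent experiments.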
For orientation: In a reporter assay the amount or activity of a reporter protein is the signal.

In assay [2] the test system is HIF-1α. As to the kind of experiment: Western blot of HIF-1α expression in HEK-293T cells under hypoxia. It counts as cell-based, human. The following applies: 1 μM, hypoxia (1% O2), 24 h. The procedure, abridged: (§1)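 HEK-293T cells were held under hypoxia (1% O2) for 24 h with or without test compound at 1 μM, with a normoxic comparison. Total protein lysates were resolved by SDS-PAGE and transferred to nitrocellulose. Membranes were blocked 30 min at room temperature in 5% skim milk/TBS-0.1% Tween-20, then given primary antibody overnight at 4 °C and HRP secondary 1 h at room temperature. Detection was chemiluminescent, with β-actin as internal control.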

Assay [3] concerns HIF-1β. Kind of assay: Western blot of HIF-1β expression in HEK-293T cells under hypoxia. The assay is classed as cell-based, human. The following applies: 1 μM, 24 h. The procedure, abridged:
as §1
(Immunoblotting shows a protein as a band on a membrane.)

Assay [4] relates to HIF-1α. The conditions noted are these: 4T1 cells, hypoxic conditions, concentrations between 10 and 100 nM; cited from earlier work.
Assay [5] concerns VEGF secretion. The following applies: cited from earlier work.
Assay [6] concerns cyclin-dependent kinase 6 (Cdk6). Kind of assay: Western blot of Cdk6. The following applies: 1 μM, hypoxic conditions, 24 h. It counts as cell-based, human. The procedure, abridged:
as §1

Assay [7] concerns VEGF mRNA. As to the kind of experiment: Real-time PCR of VEGF mRNA under hypoxia. The assay is classed as cell-based, human. The following applies: 1 μM, hypoxic conditions, 24 h, normalized against β-actin. The procedure, abridged: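 Cells were given test compound at 1 μM under hypoxic conditions for 24 h, with normoxic and hypoxic controls. Total RNA was extracted with TRIzol and cDNA made with MMLV reverse transcriptase. SYBR Green real-time PCR used 10-fold diluted cDNA and gene-specific primers: 2 min 50 °C, 10 min 95 °C, then 40 cycles of 15 s 95 °C and 1 min 60 °C. Mean CT values were normalized to β-actin; triplicate runs, averaged.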
(Quantitative PCR measures a nucleic acid by following its amplification.)

The term IC50 denotes the concentration needed to halve the response being measured.

In assay [1], `COc1ccc(C(=O)[C@@H](C)Oc2ccc([C@H]3O[C@H](c4ccc(O[C@H](C)C(=O)c5ccc(C6(C(F)(F)F)N=N6)cc5)c(OC)c4)[C@H](C)[C@H]3C)cc2OC)cc1OCCOCCOCCNC(=O)CCCC[C@@H]1SC[C@@H]2NC(=O)N[C@@H]21` [MA14] displayed an IC50 of 2.32 µM.
Still for that read-out and setting: as for `C#CCOc1cc(C(=O)[C@@H](C)Oc2ccc([C@H]3O[C@H](c4ccc(O[C@H](C)C(=O)c5ccc(C6(C(F)(F)F)N=N6)cc5)c(OC)c4)[C@H](C)[C@H]3C)cc2OC)ccc1OC` [MA13], the figure is 0.73 µM.
In assay [1], `COc1ccc([C@@H](O)[C@@H](C)Oc2ccc([C@H]3O[C@H](c4ccc(O[C@H](C)[C@H](O)c5ccc(OC)c(OC)c5)c(OC)c4)[C@H](C)[C@H]3C)cc2OC)cc1OC` [compound 1, manassantin A, reference compound] returned an IC50 of 0.011 ± 0.003 µM. Besides, the “expression level of HIF-1α” value in assay [2] was “inhibit the expression”. Besides, in assay [3], the “regulation of HIF-1β” value was “did not regulate”. In assay [4], the “hypoxia-induced HIF-1α expression” value is recorded as “significantly inhibited”. Moreover, in assay [5], the “HIF-1 regulated VEGF secretion” value is “dramatically reduced”.
`COc1ccc(C(=O)COc2ccc([C@H]3O[C@H](c4ccc(OCC(=O)c5ccc(OC)c(OC)c5)c(OC)c4)[C@H](C)[C@H]3C)cc2OC)cc1OC` [MA07]: the “expression level of HIF-1α” value in assay [2] is “significantly down-regulated; also recorded: inhibit the expression”. Besides, the “regulation of HIF-1β” value in assay [3] was “did not regulate”. Also, the “protein level of Cdk6” value in assay [6] is listed as “decreased”.
On to `COc1ccc([C@@H](O)[C@@H](C)Oc2ccc([C@H]3O[C@H](c4ccc(OC)c(OC)c4)[C@H](C)[C@H]3C)cc2OC)cc1OC` [MA04, 4-O-methylsaucerneol], for which the “expression level of HIF-1α” value in assay [2] is “significantly down-regulated; also recorded: inhibit the expression”. Further, in assay [3], the “regulation of HIF-1β” value is “did not regulate”. In addition, the “protein level of Cdk6” value in assay [6] is on record as “decreased”. Also, the “VEGF mRNA levels” value in assay [7] is “significantly reduced”.
On to `COc1cc([C@H]2O[C@H](c3ccc(O[C@H](C)C(=O)c4ccccc4)c(OC)c3)[C@H](C)[C@H]2C)ccc1O[C@H](C)C(=O)c1ccccc1` [MA11], for which, in assay [2], the “expression level of HIF-1α” value is “significantly down-regulated; also recorded: inhibit the expression”. Moreover, the “regulation of HIF-1β” value in assay [3] was “did not regulate”. The “protein level of Cdk6” value in assay [6] is “decreased”.
Turning to `COc1ccc(C(=O)COc2cc(C(=O)[C@@H](C)Oc3ccc([C@H]4O[C@H](c5ccc(O[C@H](C)C(=O)c6ccc(OC)c(OCC(=O)c7ccc(OC)c(OC)c7)c6)c(OC)c5)[C@H](C)[C@H]4C)cc3OC)ccc2OC)cc1OC` [MA02], the “HIF-1 inhibitory activity in luciferase assay (in words)” value in assay [1] (hypoxia (1% O2)) is “almost inactive”. For the same molecule, the IC50 in assay [1] is greater than 10000 µM.
